# Screening data as filed in PubChem.
# CHT block: inhibitors of human choline transporter CHT; Q9GZV3; CHT-expressing cells, membrane potential dye, choline response; stronger effect = lower value; B-score at 10 µM; 310,000 tested, 0.86% active;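 active = B-score over 3 SD under the library average, and starting fluorescence ratio not unusually high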;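 note: choline stimulus applied at its EC90 after an EC20 pre-addition; B-score computed on integrated fluorescence ratio after choline addition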
# Target sequence (Q9GZV3 whole entry, looked up): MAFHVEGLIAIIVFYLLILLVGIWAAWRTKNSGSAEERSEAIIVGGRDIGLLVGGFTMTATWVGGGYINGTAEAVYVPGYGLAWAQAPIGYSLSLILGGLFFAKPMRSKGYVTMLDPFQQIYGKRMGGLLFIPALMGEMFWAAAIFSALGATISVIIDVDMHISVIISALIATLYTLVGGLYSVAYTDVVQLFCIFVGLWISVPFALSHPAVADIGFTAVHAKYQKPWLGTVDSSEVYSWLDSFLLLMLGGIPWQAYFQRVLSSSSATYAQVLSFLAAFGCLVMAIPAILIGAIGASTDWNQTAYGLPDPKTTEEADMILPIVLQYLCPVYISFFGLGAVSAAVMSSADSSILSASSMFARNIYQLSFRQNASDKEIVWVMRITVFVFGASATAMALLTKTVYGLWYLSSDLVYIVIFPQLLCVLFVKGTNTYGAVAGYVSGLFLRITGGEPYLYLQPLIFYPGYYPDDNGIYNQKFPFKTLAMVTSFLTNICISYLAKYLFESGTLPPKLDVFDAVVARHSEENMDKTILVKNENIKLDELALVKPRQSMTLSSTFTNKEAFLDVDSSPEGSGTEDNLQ
# PolyA inhibitor: inhibitors of polyadenylation in S. cerevisiae | 300,000 tested, 0.02% active | S. cerevisiae SKY197-pL101 polyadenylation reporter, beta-gal luminescence; efflux-impaired pdr1/pdr3 knockout yeast; score 100 = 6 SD above DMSO | activity score, % at 12 µM;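 active = lowest replicate activity score at least 50, where 100 means six control SD above control mean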;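 note: yeast exposed to compound for 9 h at 30 °C; higher score means more reporter readthrough which indicates perturbed polyadenylation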
# CHT allo act: human CHT allosteric activation. CHT-expressing cells, membrane potential dye, choline EC20; stronger effect = higher value; LV-AA mutant CHT in HEK293 cells. 310,000 tested, 0.49% active. AID 488977. B-score at 10 µM. Q9GZV3;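 active = initial fluorescence not abnormally high and integrated response B-score, plate-corrected, over 3 SD above library mean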
# T cruzi repl: blocks replication of Trypanosoma cruzi | T. cruzi beta-gal in NIH3T3, luminescence, 90 h | inhibition, % (no concentration beside the values) | 300,000 tested, 1.4% active | AID 1885;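 active = mean inhibition across valid replicates above about 55%, limit read from the data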;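 note: signal also drops with host cell toxicity which is not excluded here; 0% = plate median of DMSO wells and 100% = zero luminescence signal; higher percent means less beta-gal luminescence so fewer parasites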
#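 compound dosing = single 50 nL compound addition per well in DMSO | material = NIH/3T3 host cells with β-galactosidase reporter T. cruzi | input = 5,000 host fibroblasts per well | timing = ≥90 h infection period, 3 h prior cell attachment | read-out basis = percent inhibition of parasite-derived β-gal signal | detection = GalScreen β-gal luminescence, detergent lysis, 60 min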
# Numbers without * were called inactive; i = inactive; ? = inconclusive. Most compounds without a hit are left out; they make up all but 2.6% or so of the library.
SMILES,CHT block,PolyA inhibitor,CHT allo act,T cruzi repl
O=C(Nc1c2c(nn1-c1ccccc1)CS(=O)(=O)C2)c1cc2ccccc2o1,i,0.7,i,17.0
CN1CCN(CCOc2ccc(Cl)c(Cl)c2)CC1,i,20.0,i,55.8*
N=c1c2c(-c3ccccc3)c(-c3ccccc3)n(Cc3ccco3)c2ncn1CCCO,i,7.8,i,64.7*
O=C(COc1ccccc1Cl)Nc1cccc(S(=O)(=O)NC2=NCCCCC2)c1,i,-0.8,i,1.1
Clc1ccccc1-c1ncc2ccccn12,i,-20.3,i,57.1*
Cc1nn(C)c(C)c1CN(C)S(=O)(=O)c1ccc(F)cc1,i,5.7,i,1.9
O=C(NCc1cccnc1)c1ccc(-c2cccc(Cl)c2Cl)o1,i,-4.5,i,57.9*
Cc1cc(C)n(CC(=O)N/N=C/c2cc([N+](=O)[O-])ccc2O)n1,i,-32.6,i,0.4
CCOc1cc(S(=O)(=O)N2CCC(Cc3ccccc3)CC2)c(OCC)cc1-n1cnnn1,i,?,i,67.1*
CCc1ccc(CN2CCCC(CCC(=O)N3CCN(c4ccccn4)CC3)C2)o1 (stereo not given),i,12.8,i,59.2*
CC(C)c1cc(C(N)=O)c(NC(=O)c2cccc(COc3ccc(Cl)cc3)c2)s1,i,-11.2,i,42.3
CCn1c(COc2ccccc2)nnc1SCC(=O)Nc1ccc(N2CCOCC2)cc1,i,-3.3,i,-0.5
CN1CCC(N(C)CC(=O)Nc2ccc3c(c2)OC(F)(F)O3)CC1,i,-3.6,i,44.4
NC(=S)N/N=C/c1ccc(-c2cc(Cl)cc(Cl)c2)o1,i,7.8,i,59.2*
O=C(COC(=O)Cc1c(F)cccc1Cl)Nc1nnc(-c2ccccc2)o1,i,7.8,i,0.0
Cc1cc(NC(=O)c2ccco2)c(=O)n(Cc2cccc(C(F)(F)F)c2)c1,i,12.0,i,15.5
Cc1ccc(C(=O)N2N=C(c3ccc(Br)cc3)CC2c2ccccc2O)cc1 (stereo not given),i,14.9,i,55.1*
Cc1cccc(NS(=O)(=O)c2cc(C(=O)N3CCc4ccccc4C3)ccc2Cl)c1C,i,-34.6,i,60.3*
O=C(Nc1nc(-c2ccc(Cl)s2)cs1)c1cccs1,i,-13.4,i,75.8*
Cc1ccc2[nH]c(=O)c(CN(CCCN(C)C)C(=S)NCCc3ccccc3)cc2c1,i,3.9,i,84.4*
COc1cccc(-c2nc3c(c(=O)[nH]c(=O)n3Cc3ccccc3)n2CCO)c1OC(F)F,i,20.4,i,-0.2
Cc1cc(S(=O)(=O)N2CCN(c3ccccc3F)CC2)ccc1-n1cnnn1,i,6.4,i,-2.3
Clc1ccc(-n2nnc(-c3cccnc3Cl)n2)cn1,i,-12.9,i,-2.9
Cc1cccc(NC(=O)N2CCCCCC2)c1,i,5.6,i,-4.9
CCN1CCc2c(C#N)c(NCc3ccccc3)nc(N(CC)CC)c2C1,i,-13.8,i,81.7*
SMILES,CHT block,PolyA inhibitor,CHT allo act,T cruzi repl
COC(=O)[C@@H](Cc1ccccc1)NC(=O)[C@H]1CCC(=O)N1C(=O)OCc1ccccc1,i,-1.2,i,-17.4
Cc1ccc(C2CC(c3cccs3)=NN2C(=O)CSc2nc(=O)n3ccc(C)cc3n2)cc1 (stereo not given),i,-2.3,i,60.4*
O=C(N/C(=C/c1ccc(F)cc1)C(=O)N1CCCC1)c1ccccc1,i,16.2,i,-10.2
COCc1ccc(C(=O)N2CCCC(Nc3ccc(C(C)C)cc3)C2)o1 (stereo not given),i,-6.1,i,-1.8
N#CC1=C(N)SC(N)=C(C#N)C1CCc1ccccc1,-6.05*,-28.2,i,-20.2
CCN(CC)C(=O)c1ccccc1NC(=O)CN1C(=O)c2ccccc2S1(=O)=O,i,-1.2,i,-11.2
CC(Oc1ccccc1F)C(=O)NNC(=O)CCNC(=O)c1ccccc1Cl (stereo not given),i,-2.1,i,4.5
O=C(CCNC(=O)N1CCn2c1nc1ccccc12)NCc1ccccc1,i,?,i,5.0
c1ccc(COc2ccc(-c3sc(Nc4ccccc4)n[n+]3-c3ccccc3)cc2)cc1,i,7.3,7.99*,32.3
CCOc1ccc(/C=C/C(=O)Oc2ccc(OC)cc2)cc1,i,-5.3,i,-11.9
O=C(NCCN1CCOCC1)c1cccc(S(=O)(=O)NCc2ccccc2)c1,i,-1.2,i,-0.8
COc1ccc(N2CCN(c3ncnc4scc(-c5ccc(C)cc5)c34)CC2)cc1,i,14.1,i,57.8*
Cc1c2c(nc3ccccc13)CCC(C(C)(C)C)C2 (stereo not given),i,3.0,i,56.6*
CCc1cccc(N(C(=O)c2csnn2)C(C(=O)NC2CCCCC2)c2ccncc2)c1 (stereo not given),i,1.2,i,18.8
CCN(c1cccc(C)c1)S(=O)(=O)c1ccc2c(c1)N(C(C)=O)CCS2,i,6.5,i,4.9
COc1ccc(CN2CCNC(=O)C2CC(=O)NCCN2CCCCC2=O)c(F)c1 (stereo not given),i,-4.0,i,-13.2
Brc1cccc(C=Nc2cccc3ncccc23)c1,i,6.4,i,-16.5
Cc1ccc(C(=O)N/C(=C\c2ccc(-c3ccc(Br)cc3)o2)C(=O)NCCCN(C)C)cc1,i,0.3,i,77.1*
C/C(=N/NC(N)=S)c1ccc(Br)s1,i,-22.7,i,61.1*
Cc1cccc(NC(=O)CSCC(=O)Nc2cc(Cl)ccc2N2CCN(C)CC2)c1,i,1.2,i,58.8*
CCCCNC(=O)c1cc2c(=O)n3cccc(C)c3nc2n(Cc2ccccc2)c1=N,i,1.0,i,60.1*
CCOC(=O)c1cnc2ccc(OCC)cc2c1N1CCN(c2ccccc2OC)CC1,i,-20.7,i,57.0*
C=CCN1C(=O)C(CC(=O)Nc2ccc(OCCC)cc2)N(CCCN2CCN(Cc3ccccc3)CC2)C1=S (stereo not given),i,5.8,i,67.4*
N=c1c2c(-c3ccccc3)c(-c3ccccc3)n(Cc3ccco3)c2ncn1CCN1CCOCC1,i,-7.5,i,67.1*
Cc1cccc(NC(=O)COC(=O)c2cccs2)c1C,i,2.7,i,5.7
CCCCn1c(N)c(N(CC(C)C)C(=O)C2CCCO2)c(=O)[nH]c1=O (stereo not given),i,-8.5,i,-3.9
CCN(c1ccccc1)S(=O)(=O)c1nnc(NC(=O)c2ccccc2OC)s1,i,17.5,i,10.6
